Assay outcomes from PubChem.
LEDGF integ inh – blocks HIV-1 LEDGF/p75-dependent DNA integration. 370,000 tested, 0.64% active. TR-FRET IN-LEDGF/p75 DNA integration, Eu/Cy5. inhibition, % at 3.7 µM. AID 743269;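 active = inhibition above the screen-wide mean plus 3 SD, cut at about 13% in these data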;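 also: signal is the Cy5 over europium emission ratio at 671 and 618 nm; 0% = plate median of compound wells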
RBBP9 inh – human RBBP9 hydrolase inhibition; O75884; recombinant RBBP9, FP-Rh probe fluorescence polarization; inhibition, % at 7.94 µM; 220,000 tested, 0.2% active; AID 1515;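 active = inhibition above the campaign mean of all tested compounds plus 3 SD, cut at about 14% in these data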;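 also: plate controls were DMSO wells with RBBP9 for no effect and wells lacking RBBP9 protein for full effect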
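Test system: recombinant human RBBP9. Quantity: 2.5 µM RBBP9 dispensing solution, before mixing. Detection: FP readout at 525/598 nm. Reagent: Serine-hydrolase probe FP-Rh, 375 nM pre-mixing. Measure: % inhibition. Control set: DMSO-treated enzyme wells and wells lacking RBBP9. Buffer or medium: Tris-NaCl-Pluronic buffer, pH 8.0. Times: preincubation 30 min plus labeling 45 min at 25 °C.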
MBD2 inh – MBD2-methylated oligo binding inhibition | 370,000 tested, 0.31% active | inhibition, % at 4.4 µM | TR-FRET, MBD2 binding to methylated oligonucleotide | AID 686964 | Q9UBB5; in the data active = inhibition above about 13%
Target sequence (Q9UBB5 whole entry, looked up): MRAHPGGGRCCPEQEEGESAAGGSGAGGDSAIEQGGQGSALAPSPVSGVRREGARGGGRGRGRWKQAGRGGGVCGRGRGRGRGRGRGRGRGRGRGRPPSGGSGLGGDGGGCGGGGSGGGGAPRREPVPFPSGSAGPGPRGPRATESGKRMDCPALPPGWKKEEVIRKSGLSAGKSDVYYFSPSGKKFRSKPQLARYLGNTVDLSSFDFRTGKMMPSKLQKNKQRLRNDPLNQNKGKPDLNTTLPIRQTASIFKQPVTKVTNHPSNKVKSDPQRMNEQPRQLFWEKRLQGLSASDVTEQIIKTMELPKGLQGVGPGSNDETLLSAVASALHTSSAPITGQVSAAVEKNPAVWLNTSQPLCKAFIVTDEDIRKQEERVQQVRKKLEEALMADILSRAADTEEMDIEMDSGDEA
UHRF1 binding – blocks human UHRF1 binding to methylated DNA; Q96T88; UHRF1 binding to methylated oligo, TR-FRET; inhibition, % at 4.4 µM; 370,000 tested, 0.75% active; in the data active = inhibition above about 21%;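 also: UHRF1 SRA domain binding a hemimethylated CpG hairpin DNA probe; 0% = median of test compound wells and 100% = reference inhibitor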
PRMT1 FP inh – inhibitors of human PRMT1 | recombinant PRMT1, activity-based probe fluorescence polarization | AID 652257 | Q99873 | 370,000 tested, 1.3% active | inhibition, % at 2.79 µM;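 active = inhibition above about 21% made by adding two undisclosed values, limit read from the data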
ABHD5 PLIN5 PPI – inhibitors of human ABHD5-perilipin-5 interaction; Split G. princeps luciferase complementation, luminescence, 4 h; AID 602281; 360,000 tested, 0.78% active; inhibition, % at 4 µM; Q00G26+Q8WTS1;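 active = inhibition above the mean inhibition across every tested compound plus 3 SD, cut at about 22% in these data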;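 also: 0% = DMSO only wells and the 100% control is not disclosed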
UHRF1 DNA bind – inhibits human UHRF1 binding to methylated oligonucleotide, MBD2 counter-screen; 1,000 tested, 25% active; inhibition, % at 4.4 µM; TR-FRET; shares compounds with MBD2 inh; AID 720530; in the data active = inhibition above about 21%;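 also: UHRF1 SRA domain binding a labeled hemimethylated CpG hairpin DNA; 0% = vehicle only and 100% = reference inhibitor with vehicle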
MBD2 DBD conf – confirmation of human MBD2-DBD methylated oligonucleotide binding inhibitors | shares compounds with MBD2 inh | TR-FRET MBD2-DBD binding to methylated oligonucleotide | inhibition, % at 4.4 µM | 1,000 tested, 26% active | AID 720531
IN multimer up – counter-screen for LEDGF/p75 integration inhibitors: HIV-1 integrase multimerization activators; shares compounds with LEDGF integ inh; TR-FRET HIV-1 integrase multimerization, biochemical; activation, % at 7.7 µM; 2,000 tested, 17% active; in the data active = activation above about 8.9%
TR-FRET interf – TR-FRET optical interference, LEDGF/p75 integration counter-screen. shares compounds with LEDGF integ inh. TR-FRET optical interference counterscreen, HIV-1 IN multimerization. inhibition, % at 7.7 µM. 2,000 tested, under 10 active;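 active = inhibition above the mean over all tested compounds plus 3 SD, which no compound reached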;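 also: 0% = integrase with antibodies and DMSO and 100% = antibodies without integrase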
IN-LEDGF confirm – LEDGF/p75-dependent HIV-1 integration inhibition, confirmation. shares compounds with LEDGF integ inh. TR-FRET LEDGF/p75-dependent HIV-1 integration, biochemical. inhibition, % at 3.7 µM. 2,000 tested, 36% active. AID 1053136
* marks the source's active call; other numbers are inactive results; . = not tested or not shown. An excerpt weighted towards active compounds, which were near 3.1% of everything screened. Rule as the data show it, unless noted: active = inhibition above about 14%; inactive = the rest.

SMILES	LEDGF integ inh	RBBP9 inh	MBD2 inh	UHRF1 binding	PRMT1 FP inh	ABHD5 PLIN5 PPI	UHRF1 DNA bind	MBD2 DBD conf	IN multimer up	TR-FRET interf	IN-LEDGF confirm
COc1cc(/C=C(\C#N)C(=O)c2ccc(O)c(O)c2)cc(I)c1O	90.3*	.	21.9*	58.1*	29.2*	16.2	2.6	-6.2	21.5*	-108.3	81.7*
O=C(O)CCCN1C(=O)/C(=C/C=C/c2ccco2)SC1=S	87.2*	2.7	70.3*	98.3*	41.5*	17.1	90.5*	49.0*	12.8*	-64.3	82.8*
N#C/C(=C\c1ccc(O)c(O)c1)C(=O)Nc1cccc2ncccc12	48.6*	.	20.5*	27.6*	10.2	4.0	13.0	11.2	71.6*	-256.1	84.8*
O=C(O)CC(C(=O)O)N1C(=O)/C(=C/C=C/c2ccco2)SC1=S (stereo not drawn)	88.8*	-4.9	108.8*	100.0*	54.0*	2.9	92.0*	58.6*	36.6*	-184.5	94.1*
COC(=O)C1=C(C)N(C)C(=NCc2ccc(C(F)(F)F)cc2)NC1c1cccc(Cl)c1 (stereo not drawn)	-1.3	.	-1.6	-3.0	-4.1	.	.	.	.	.	.
CCOc1ccc2nc(NC(=O)c3ccco3)sc2c1	4.9	.	1.8	-0.4	2.2	0.0	.	.	.	.	.
O=C(CSc1nnc(-c2ccco2)c(-c2ccco2)n1)c1ccccc1	57.5*	-9.2	17.0*	58.1*	64.9*	-4.2	19.2	2.9	3.9	-19.5	26.2*
Nc1ccc(C(CC(=O)O)n2cccc2)cc1 (stereo not drawn)	64.9*	-5.4	42.8*	100.3*	4.9	1.9	8.8	1.1	0.2	-1.1	4.1
C[C@H]1CN([C@@H](C)CO)S(=O)(=O)c2ccc(C#CC3CC3)cc2O[C@H]1CN(C)C(=O)c1cccnc1	4.0	.	0.1	5.7	0.4	4.1	.	.	.	.	.
CCCCNC[C@@]12CO[C@H](c3ccc(Cl)cc3)N1[C@@H](c1ccc(Cl)cc1)SC2	-1.3	.	0.7	-1.1	2.8	.	.	.	.	.	.
O=C(CSc1nnc(-c2ccco2)o1)c1ccccc1	2.7	-1.6	-3.2	0.0	19.1	-2.6	.	.	.	.	.
Cc1ccc2c(c1)c1c3n2CCCNC3CCC1 (stereo not drawn)	1.6	-2.1	4.0	0.4	-0.9	7.9	.	.	.	.	.
CC(CCN1CCC(C(O)(c2ccccc2)c2ccccc2)CC1)Oc1cccc(C(F)(F)F)c1 (stereo not drawn)	-2.8	.	-4.1	-0.7	1.9	.	.	.	.	.	.
CCCC[C@H](CCCc1ccc(F)cc1)CCC(=O)N(c1ccccc1)c1ccccc1	5.8	.	0.6	1.8	0.2	.	.	.	.	.	.
CCOC(=O)C1=C(C)N(C)C(=O)NC1c1cc2c(cc1[N+](=O)[O-])OCO2 (stereo not drawn)	13.8*	5.2	4.7	8.1	15.5	-17.5	.	.	10.4*	-37.3	1.9
CCc1nc(SCC(=O)Nc2cc(C)on2)c2c(C)c(C)sc2n1	-0.1	-3.2	0.6	-0.7	0.9	-2.6	.	.	.	.	.
Cc1ccc(-c2nc3c(c(=O)[nH]c(=O)n3Cc3ccccc3)n2C)o1	22.6*	-3.8	16.3*	29.6*	16.9	15.0	16.1	9.3	8.8	-44.4	33.8*
COC(=O)CN1CCN(C(=O)c2csc3ccccc23)CC1	-5.3	.	1.5	-1.6	5.7	.	.	.	.	.	.
C=C(C)C(=O)Nc1cccc(C2=NOC3(C2)C[C@@H](C(N)=O)N(C(=O)C2(C)CC2)C3)c1 (stereo partly drawn)	35.8*	.	54.6*	91.5*	0.4	-3.4	94.0*	79.1*	93.4*	-334.1	60.1*
